Statin myotox sup: suppressors of simvastatin-induced myotoxicity in C2C12 myotubes; rescue of ATP level, % at 7.49 µM; ATP luminescence, 48 h; scaled: DMSO 0, geranylgeraniol control 100; AID 602340; 330,000 tested, 0.78% active;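 active = mean ATP rescue above about 67%, or every replicate alone reaching that limit, limit read from the data, passing the limit was not always enough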;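 also: myotubes were challenged with 10 µM simvastatin during compound exposure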
CAL PDZ FP-1: inhibitors of human CAL PDZ peptide binding; Q9HD26; inhibition, % at 24.9 µM; purified CAL PDZ, TMR-peptide fluorescence polarization, 1 h; 300,000 tested, 0.92% active;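 active = mean inhibition of at least 30% with at least half of replicates also reaching 30%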;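 also: 0% = DMSO neutral control and 100% = excess unlabeled competitor peptide PRC23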
CDK5 p35 inh: blocks human CDK5/p35 kinase activity; Q00535+Q15078; Recombinant CDK5/p35, ADP-Glo luminescence, 60 min; inhibition, % at 10 µM; 330,000 tested, 0.01% active; AID 488839;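 active = highest replicate inhibition of at least 50% and at least 75% of replicates reaching 50%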;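 also: plate controls were DMSO neutral control for no effect and GW8510 at 10 µM for full effect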
Target sequence (Q00535 whole entry, looked up): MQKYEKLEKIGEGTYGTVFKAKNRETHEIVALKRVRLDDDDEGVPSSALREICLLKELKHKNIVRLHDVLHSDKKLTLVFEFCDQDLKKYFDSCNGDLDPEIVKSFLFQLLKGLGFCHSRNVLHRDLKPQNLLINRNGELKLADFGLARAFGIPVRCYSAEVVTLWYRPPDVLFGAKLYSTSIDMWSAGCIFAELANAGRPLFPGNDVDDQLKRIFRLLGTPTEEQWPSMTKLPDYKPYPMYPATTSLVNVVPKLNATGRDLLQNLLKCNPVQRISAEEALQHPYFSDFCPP
Target sequence (Q15078 whole entry, looked up): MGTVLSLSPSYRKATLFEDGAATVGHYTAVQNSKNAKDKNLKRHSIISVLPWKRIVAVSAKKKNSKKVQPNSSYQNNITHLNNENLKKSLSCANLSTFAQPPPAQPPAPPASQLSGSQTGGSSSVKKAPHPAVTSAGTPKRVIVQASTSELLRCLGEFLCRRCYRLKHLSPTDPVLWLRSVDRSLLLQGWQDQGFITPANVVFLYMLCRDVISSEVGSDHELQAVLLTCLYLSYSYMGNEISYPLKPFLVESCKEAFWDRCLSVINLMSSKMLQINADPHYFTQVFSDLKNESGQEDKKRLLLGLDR
CAL PDZ FP-2: inhibitors of human CAL PDZ peptide binding. purified CAL PDZ, TMR-peptide fluorescence polarization, 1 h. Q9HD26. 330,000 tested, 0.02% active. inhibition, % at 20 µM. AID 504414;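 active = highest replicate inhibition of at least 40%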;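 also: plate controls were DMSO neutral control wells for no effect and unlabeled competitor peptide control wells for full effect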
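material = purified tagged CAL PDZ domain construct (CerCALP) | compound dosing = 20 µM, one dose | times = 1 h at RT | measured by = fluorescence polarization from S- and P-plane intensities, G-factor corrected | read-out = inhibition from polarization loss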
dFosB act-1: enhances mouse delta FosB homodimer DNA binding | purified delta FosB, TAMRA-CDK5 oligo fluorescence polarization; percent of positive-control signal above neutral wells | P13346 | activation, % at 25 µM | 340,000 tested, 0.99% active;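 active = mean activation above about 17%, with every replicate also reaching it, limit read from the data, passing the limit was not always enough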
S100A4 MyoIIA: blocks human S100A4 binding to myosin IIA peptide; P26447; S100A4/TAMRA-MyoIIA peptide fluorescence polarization; inhibition, % at 10.7 µM; 360,000 tested, 0.14% active;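 active = mean inhibition of at least 70% across replicates, with every replicate also reaching that level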
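Material: human S100A4 monomer with TAMRA-labelled myosin IIA peptide; buffer or medium: HEPES pH 7.2 with CaCl2, KCl, NaCl, DTT, Triton; compound dosing: one concentration per compound; schedule: 5 min incubation before reading; benchmarks: neutral control DMSO, positive control TFP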
dFosB act-2: activators of mouse delta FosB homodimer DNA binding | shares compounds with dFosB act-1 | purified delta FosB, TAMRA-CDK5 oligo fluorescence polarization; normalised: neutral wells 0, positive control 100 | activation, % at 24.9 µM | 2,400 tested, under 10 active;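 active = highest replicate activation at or above 34% and every replicate reaching that threshold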;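 also: higher polarization means more probe DNA bound by delta FosB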
Active calls of the source: *. Compounds with a hit are over-represented: about 2% of the library has one in this group of screens.

CCOC(=O)c1cnc(SCC(=O)Nc2cc(C(F)(F)F)ccc2N2CCOCC2)nc1N was read as Statin myotox sup -16, CAL PDZ FP-1 5, CDK5 p35 inh -1, CAL PDZ FP-2 0, dFosB act-1 20* and dFosB act-2 -1.
Screening COc1ccc(-n2nc3cc(C)c(N)c(Br)c3n2)cc1 returned Statin myotox sup 129*, CAL PDZ FP-1 -2, CDK5 p35 inh 1, CAL PDZ FP-2 1 and dFosB act-1 -8.
CCOc1ccc(-n2c(=O)c3sccc3n(Cc3ccc(C)cc3)c2=O)cc1 was read as Statin myotox sup 11, CAL PDZ FP-1 -1, CDK5 p35 inh -1, CAL PDZ FP-2 -1, dFosB act-1 26*, S100A4 MyoIIA -5 and dFosB act-2 5.
`O=C(NC1CCCCC1)N[C@@H]1CC[C@@H](CC(=O)N2CCOCC2)O[C@H]1CO` gave Statin myotox sup -7 and S100A4 MyoIIA 10.
CN1C(=O)c2cc(NC(=O)C3CCOCC3)ccc2OC[C@@H]2O[C@H](CC(=O)NCc3ccccc3F)CC[C@@H]21 was read as Statin myotox sup -11.
For COc1cc(OC)c2nc(C)c3c(c2c1)N(c1ccc(O)cc1)CC3 the results were Statin myotox sup 11, CAL PDZ FP-1 -7, CDK5 p35 inh 0, CAL PDZ FP-2 0, dFosB act-1 47* and dFosB act-2 6.
Screening O=C(Nc1ccc(-c2nc3ccccc3[nH]2)cc1)c1ccc2c(c1)OCO2 returned Statin myotox sup -96, CAL PDZ FP-1 0, CDK5 p35 inh 0, CAL PDZ FP-2 -3, dFosB act-1 58*, S100A4 MyoIIA 11 and dFosB act-2 -1.
`COc1cc(OC)cc(C(=O)NNC(=O)c2cc(S(=O)(=O)N3CCOCC3)ccc2F)c1` gave Statin myotox sup -19, CAL PDZ FP-1 -2, CDK5 p35 inh 1, CAL PDZ FP-2 1, dFosB act-1 -2 and S100A4 MyoIIA 1.
For Cc1ccc(C)c(NC(=O)CSc2nc(N)c(NC(=O)c3cccs3)c(=O)[nH]2)c1 the results were Statin myotox sup 6, CAL PDZ FP-1 6, CDK5 p35 inh 1, CAL PDZ FP-2 -2, dFosB act-1 33*, S100A4 MyoIIA 0 and dFosB act-2 1.
For O=C(NCC(=O)N1CCN(Cc2ccccc2)CC1)c1cc(Cl)cc([N+](=O)[O-])c1 the results were Statin myotox sup 2, CAL PDZ FP-1 -2, CDK5 p35 inh -1, CAL PDZ FP-2 -2, dFosB act-1 -1 and S100A4 MyoIIA 0.
N#C/C(=C/c1cn(-c2ccccc2)nc1-c1cccc(OCc2ccc(F)cc2)c1)C(=O)NCCCn1ccnc1 was read as Statin myotox sup -10, CAL PDZ FP-1 -1, CDK5 p35 inh 0, CAL PDZ FP-2 -2, dFosB act-1 35* and dFosB act-2 -2.
`CC(O)c1cccc(NC(=O)CC(c2ccccc2)c2ccccc2)c1` (stereo not given) gave Statin myotox sup 13, CAL PDZ FP-1 5, CDK5 p35 inh 0, CAL PDZ FP-2 -3, dFosB act-1 -17 and S100A4 MyoIIA 3.
O=C1CC(C(=O)Nc2ccc(Cl)cc2)S/C(=N\N=C\c2ccco2)N1 (stereo not given) was read as CAL PDZ FP-1 8, CDK5 p35 inh 1, CAL PDZ FP-2 -1, dFosB act-1 45*, S100A4 MyoIIA 3 and dFosB act-2 0.
C[C@@H]1CCCCO[C@H](CN(C)Cc2ccncc2)[C@H](C)CN([C@@H](C)CO)C(=O)c2cc(NC(=O)Nc3ccc(F)cc3)ccc2O1 was read as Statin myotox sup 28.
Screening COc1cccc(NC(=O)Nc2cc(NC(=O)Nc3cccc(OC)c3)c(C)nc2C)c1 returned CAL PDZ FP-1 -3, CDK5 p35 inh 0, CAL PDZ FP-2 -3, dFosB act-1 18* and dFosB act-2 2.
For Cc1ccc(COc2ccsc2C(=O)NNC(N)=S)cc1 the results were CAL PDZ FP-1 1, CDK5 p35 inh -5, CAL PDZ FP-2 -1, dFosB act-1 28*, S100A4 MyoIIA 2 and dFosB act-2 0.
Screening Cn1c(=O)c2c(SCC(=O)Nc3ccccc3F)nc(C3CC3)nc2n(C)c1=O returned Statin myotox sup 1, CAL PDZ FP-1 1, CDK5 p35 inh 1, CAL PDZ FP-2 7, dFosB act-1 24*, S100A4 MyoIIA -1 and dFosB act-2 0.
Screening COc1ccc(S(=O)(=O)Nc2ccc3c(c2)C(=O)N([C@@H](C)CO)C[C@H](C)[C@H](CN(C)C(=O)Nc2c(C)noc2C)O3)cc1 returned S100A4 MyoIIA 1.
Screening COc1ccc2c3c(n(C)c2c1)[C@H](CO)N(C(=O)c1ccccc1)CC31CCN(C(C)=O)CC1 returned S100A4 MyoIIA 4.
Screening COc1ccc(-c2cc(=O)oc3cc(OCC(=O)Nc4ccc(CCO)cc4)ccc23)cc1 returned Statin myotox sup -6, CAL PDZ FP-1 9, CDK5 p35 inh -1, CAL PDZ FP-2 1, dFosB act-1 22*, S100A4 MyoIIA 8 and dFosB act-2 1.
`COc1cccc(C(=O)Nc2ccc3c(c2)C(=O)NC3=O)c1` gave Statin myotox sup -7, CDK5 p35 inh -1, CAL PDZ FP-2 -2, dFosB act-1 23*, S100A4 MyoIIA -3 and dFosB act-2 3.
`CC(=O)c1cccc(N(C(=O)CS(=O)CC(=O)Nc2ccc(F)cc2)C(C(=O)NC2CCCCC2)c2ccc(C)o2)c1` (stereo not given) gave CAL PDZ FP-1 -1, CDK5 p35 inh 0, CAL PDZ FP-2 0 and dFosB act-1 -2.
Cc1occc1C(=O)NNC(=S)Nc1cccc([N+](=O)[O-])c1 was read as Statin myotox sup 0, CAL PDZ FP-1 1, CDK5 p35 inh 1, CAL PDZ FP-2 1, dFosB act-1 5 and S100A4 MyoIIA 0.

Source: PubChem
